Bioassay records: PubChem, several laboratories
MC4R antag cAMP: blocks human MC4R cAMP signaling; P32245; MC4R-expressing cells, MTII-stimulated cAMP, LANCE TR-FRET; inhibition, % at 6.5 µM; actives 0.48% (n = 360,000);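 active = inhibition above its plate's cutoff, the mean of tested wells on that plate plus 3 SD, cut at about 29% in these data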;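 also: 0% = Melanotan II alone and 100% = Melanotan II plus saturating MCL0020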
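Assay system: U2OS cells stably expressing human melanocortin 4 receptor (MC4R) / Dosing: 6.5 µM / Timing: compound 30 min, challenge 1 h, detection 1 h / Measured by: Eu-cAMP/anti-cAMP TR-FRET, emission 671 nm / Replicates: singlicate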
m5-HT2A agonist: mouse HTR2A agonism via beta-arrestin recruitment; AID 624169; P35363; actives 0.66% (n = 360,000); activation, % at 7.6 µM; CHO-K1 mHTR2A beta-arrestin complementation, luminescence; percent of 30 µM serotonin response;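 active = activation above a run cutoff, the mean activation of all tested compounds plus 3 SD, cut at about 14% in these data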;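 also: 0% = plate median of compound wells and 100% = 30 µM serotonin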
Target sequence (P35363 whole entry, looked up): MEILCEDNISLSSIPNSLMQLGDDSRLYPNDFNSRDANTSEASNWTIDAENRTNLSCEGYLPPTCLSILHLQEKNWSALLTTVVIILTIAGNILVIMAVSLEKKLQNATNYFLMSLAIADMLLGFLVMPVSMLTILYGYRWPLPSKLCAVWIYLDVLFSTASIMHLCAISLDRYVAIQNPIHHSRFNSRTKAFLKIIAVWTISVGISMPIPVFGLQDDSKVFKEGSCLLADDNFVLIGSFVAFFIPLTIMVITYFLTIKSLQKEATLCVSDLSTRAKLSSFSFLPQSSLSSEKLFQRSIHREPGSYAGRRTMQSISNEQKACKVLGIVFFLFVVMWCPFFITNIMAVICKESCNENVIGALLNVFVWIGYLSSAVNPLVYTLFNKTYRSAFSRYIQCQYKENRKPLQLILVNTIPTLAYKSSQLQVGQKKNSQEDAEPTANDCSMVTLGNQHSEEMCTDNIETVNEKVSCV
TAAR1 ag: human TAAR1 agonism. CHO RD-HGA16 TAAR1, Fluo-8 calcium fluorescence; vehicle wells 0%, saturating PEA agonist 100%. Q96RJ0. activation, % at 3 µM. AID 624467. actives 0.99% (n = 360,000);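 active = activation above the mean activation of all test compounds in the run plus 3 SD, cut at about 38% in these data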
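Signal – calcium-sensitive Fluo-8 signal, excitation 470-495, emission 515-575 nm · System – RD-HGA16 (CHO) cells co-expressing Gα16 and hTAAR1 · Incubation – 17-24 h seeding, 75 min 37 °C dye, 30 min RT · Compound dosing – 3 µM single concentration · Repeats – no replicates (n 1)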
B2AR ag: human beta-2 adrenergic receptor agonism by FAP; Am2.2-beta2AR cells, FAP receptor internalization, flow cytometry; response, % (concentration not given with the values); actives 0.43% (n = 340,000);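 active = response above a set limit, near 3 SD of response in nonfluorescent compounds, cut at about 42% in these data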
MC4R ag barr: human MC4R agonism via beta-arrestin | P32245 | AID 540308 | actives 0.98% (n = 360,000) | U2OS MC4R beta-arrestin complementation, luminescence; percent of melanotan II response, DMSO zero | activation, % at 8.9 µM;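 active = activation above a per-plate cutoff, the mean activation of sample wells on that plate plus 3 SD, cut at about 8% in these data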
TAAR1 antag: human TAAR1 antagonism; Q96RJ0; CHO RD-HGA16 TAAR1, Fluo-8 calcium fluorescence, antagonist; inhibition, % at 3 µM; actives 1.5% (n = 360,000); AID 624466;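 active = inhibition above a per-plate cutoff, the mean inhibition of test compounds on that plate plus 3 SD, cut at about 49% in these data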;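 also: 0% = DMSO plus EC80 beta-PEA response and 100% = DMSO alone without agonist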
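Test system – hTAAR1-expressing CHO RD-HGA16 cells, Gα16-coupled · Reagent – β-PEA at EC80 concentration, post-compound challenge · Compound dosing – 3 µM, single point · Timing – 140 s kinetic read after compound, 140 s after agonist · Detection – Fluo-8 intracellular calcium dye fluorescence, real-time kinetic reads · Control set – DMSO and EC80 PEA controls · Repeats – n of 1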
MC4R barr ag: human MC4R beta-arrestin agonism confirmation | shares compounds with MC4R ag barr | U2OS MC4R beta-arrestin recruitment, luminescence; scaled DMSO 0%, Melanotan II 100% | activation, % at 8.9 µM | actives 31% (n = 2,400);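 active = mean activation across replicates above the hit cutoff set in the earlier primary screen, cut at about 8% in these data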
MOR-DOR barr ag: counter-screen for MC4R agonists: agonists of mu-delta opioid heterodimer | AID 602194 | activation, % at 9.2 µM | actives 5.8% (n = 2,400) | U2OS PathHunter beta-arrestin, beta-gal luminescence; percent of deltorphin B response, DMSO zero | shares compounds with MC4R ag barr;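 active = mean activation across replicates exceeds the hit threshold derived in the earlier primary screen, cut at about 18% in these data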;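 also: 100% = deltorphin B at 0.9 µM final and 0% = DMSO alone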
nonsel antag count: nonselective antagonism, TAAR1 counter-screen; actives 77% (n = 2,400); inhibition, % at 3 µM; shares compounds with TAAR1 antag; counterscreen cell line, calcium fluorescence, antagonist mode; AID 651780; in the data active = inhibition above about 22%;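 also: CHO-Ga16 host cells stimulated with ATP at an EC80 level; 0% = agonist EC80 plus vehicle and 100% = vehicle without agonist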
TAAR1 antag conf: human TAAR1 antagonism, confirmed. shares compounds with TAAR1 antag. TAAR1-expressing cells, fluorescence antagonist read-out. inhibition, % at 3 µM. actives 40% (n = 2,400); in the data active = inhibition above about 49%;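 also: CHO-Ga16 host cells challenged with agonist PEA near its EC80; 0% = agonist at EC80 plus vehicle and 100% = vehicle with no agonist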
Ga16 ag counter: nonselective Ga16 agonist in TAAR1 antagonist counter-screen. shares compounds with TAAR1 antag. Ga16-expressing cells, calcium fluorescence, agonist counterscreen. activation, % at 3 µM. actives 18% (n = 2,400); in the data active = activation above about 12%;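 also: 0% = vehicle wells and 100% = saturating stimulus response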
TAAR1 ag count: activates human TAAR1 in antagonist counter-screen; activation, % at 3 µM; shares compounds with TAAR1 antag; AID 651955; actives 2% (n = 2,400); hTAAR1 cell line, fluorescence activation, agonist mode; in the data active = activation above about 37%;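 also: CHO cells stably expressing TAAR1 with calcium dye readout; 0% = DMSO vehicle and 100% = full agonist response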
An asterisk follows results filed as active; . = no result shown. Hits are enriched below; roughly 4.3% of the tested compounds scored in any of these assays.

SMILES	MC4R antag cAMP	m5-HT2A agonist	TAAR1 ag	B2AR ag	MC4R ag barr	TAAR1 antag	MC4R barr ag	MOR-DOR barr ag	nonsel antag count	TAAR1 antag conf	Ga16 ag counter	TAAR1 ag count
Cc1ccc(S(=O)(=O)N2CCCCC2CCNC(=O)C(=O)NCC2CCCO2)cc1 (centres undefined)	1	-7	3	6	0	-5	.	.	.	.	.	.
O=C(c1ccccc1)c1ccc2nc(-c3ccc(NC(=O)c4ccccc4F)cc3)[nH]c2c1	17	0	21	21	12*	59*	1	8	29*	59*	9	7
C=C(C)COc1ccc(-c2n[nH]c(C)c2Oc2ccccc2OC)c(O)c1	5	-1	-2	10	12*	52*	5	8	8	10	1	2
COc1cccc(-c2cnc3c(NC(C)=O)cc(-c4ccsc4)cn23)c1	25	-1	6	.	37*	73*	42*	3	41*	66*	13*	12
O=C(N/N=C/c1ccc(F)cc1)c1cccc(NC(=O)c2ccc(F)cc2)c1	0	-6	25	11	42*	69*	2	2	38*	66*	13*	19
CCn1c(=O)c(C(=O)CN2CCN(S(=O)(=O)c3ccccc3)CC2)c(N)n(Cc2ccccc2)c1=O	12	2	4	6	-2	-9	.	.	.	.	.	.
OC(c1ccccc1)(c1ccccc1)C1CCN(CCCOc2cccc(C(F)(F)F)c2)CC1	.	.	32	.	.	36	.	.	.	.	.	.
CC1=NN(c2nc(N)nc(/C(C#N)=C/c3ccc([N+](=O)[O-])o3)n2)C(C)(C)C1	-42	9	22	-714	37*	59*	163*	172*	57*	66*	23*	28
CN1CCCCC(NC(=O)c2c(F)cccc2F)C1=O (centres undefined)	.	.	2	.	.	-5	.	.	.	.	.	.
Cc1cn(C2CC(OC(=O)C(C)C)C(CO)O2)c(=O)[nH]c1=O (centres undefined)	1	-4	14	-4	0	8	.	.	.	.	.	.
C[C@H](CO)NC(=O)c1nc[nH]c1C(=O)N[C@@H](C)c1ccccc1	9	4	1	.	0	-16	.	.	.	.	.	.
CCOC(=O)C1=CCN(S(=O)(=O)c2ccc(Br)cc2)C1c1cccc(F)c1 (centres undefined)	.	.	2	.	.	34	.	.	.	.	.	.
COc1cc(NC(=O)c2oc3ccccc3c2C)ccc1NC(=O)c1ccco1	5	4	10	12	9.7*	54*	2	5	26*	39	7	5
Cc1ccc(NC(=O)c2ccc(S(=O)(=O)N3CCC(C)CC3)cc2)cc1	10	-7	29	11	11*	79*	1	4	0	-4	1	-2
CCOC(=O)N1CCN(CCC(=O)c2ccc(Br)cc2)CC1	12	6	15	-2	-1	4	.	.	.	.	.	.
CCCCOc1ccc(C(=O)NC2CCCCN(C)C2=O)cc1 (centres undefined)	.	.	1	.	.	2	.	.	.	.	.	.
COC(=O)C(Cc1c[nH]c2ccccc12)NC(=O)c1cccs1 (centres undefined)	-1	2	3	12	-3	-2	.	.	.	.	.	.
Cc1ccccc1Cn1cccc1/C=C1/C(=N)N2C=CSC2=NC1=O	1	-2	10	-2	14*	62*	2	2	32*	43	5	6
COC(=O)C1=C(C)N(C)C(=NCc2ccc3c(c2)OCO3)NC1c1cccc(Cl)c1 (centres undefined)	.	.	4	.	.	3	.	.	.	.	.	.
CC(C)[C@H](NC(=O)C1CC1)C(=O)N1CCC[C@H]1C(=O)NCc1ccccc1	.	.	0	.	.	-6	.	.	.	.	.	.
COc1ccc(/C=N/NC(=O)c2nc(-c3ccccc3)cc(-c3ccccc3)n2)cc1OC	11	-3	21	10	19*	51*	2	4	26*	44	7	9
Cc1cc(C)n(Cc2ccc(NC(=O)c3nn(C)cc3[N+](=O)[O-])cc2)n1	13	2	11	1	1	13	.	.	.	.	.	.
O=C1c2ccccc2/C(=C\c2ccc(Br)nc2)N1c1ccccc1	.	.	2	.	.	3	.	.	.	.	.	.
CC(C)(C)c1ccc(C(=O)Nc2ccc(NC(=O)c3ccco3)cc2)cc1	9	2	11	10	25*	58*	6	13	22*	43	7	2
CCCN(CC(=O)Nc1ccccc1C)C(=O)c1ccc(S(=O)(=O)N2CCCCCC2)cc1	-7	-3	0	-4	-3	-23	.	.	.	.	.	.
SMILES	MC4R antag cAMP	m5-HT2A agonist	TAAR1 ag	B2AR ag	MC4R ag barr	TAAR1 antag	MC4R barr ag	MOR-DOR barr ag	nonsel antag count	TAAR1 antag conf	Ga16 ag counter	TAAR1 ag count
Cc1ccc(CSc2nnc(SCC(=O)N/N=C/c3c[nH]c4ccccc34)s2)cc1	-8	3	9	14	12*	79*	13*	18*	28*	43	3	3
Cc1cccc(OCC(=O)Nc2cccc(-c3nnc(-c4ccccc4)o3)c2)c1C	7	11	8	6	30*	69*	15*	12	32*	60*	7	3
COc1ccc(/C=N\NS(=O)(=O)c2ccc(Br)cc2)cc1COc1ccccc1[N+](=O)[O-]	9	8	1	12	2	8	.	.	.	.	.	.
COc1ccccc1OCC(=O)Nc1cccc(-c2nc3ccccc3o2)c1	9	6	8	6	15*	66*	5	3	33*	46	4	6
O=C1OC(c2ccccc2)(c2cc(Br)ccc2O)c2ccccc21 (centres undefined)	7	7	8	15	21*	63*	20*	9	28*	46	6	21
CC(C)c1[nH]nc2c1C(c1ccc3c(c1)OCO3)NC2=O (centres undefined)	.	.	3	.	.	-9	.	.	.	.	.	.
